From PubChem
Sampled rows, rich in hits. Any-hit rate of the full collection: about 3.1%.
GPR7 antagonist: GPR7 receptor antagonists, primary screen, cell-based, fluorescence, single concentration. Neuropeptides B/W receptor type 1 (Homo sapiens), P48145. GPR7-expressing cells, fluorescence antagonist assay. inhibition, % at 4.4 µM. 290,000 compounds, 1.1% hits; in the data active = inhibition above about 16%, passing the limit was not always enough;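 also: cells stimulated with the agonist NPW; 0% = agonist with vehicle and 100% = vehicle without agonist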
CHO parental Ca: ATP-evoked calcium signal inhibitors, parental CHO, primary screen, counter-screen for OX1R antagonist project, cell-based, fluorescence, Fluo-8 calcium dye | parental CHO-K1, ATP-induced calcium, Fluo-8 fluorescence | inhibition, % at 5.6 µM | 330,000 compounds, 0.63% hits | AID 463079, 2010;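 active = inhibition above that plate's mean sample inhibition plus 3 SD, cut at about 26% in these data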;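 also: 0% = ATP-challenged DMSO wells and 100% = DMSO wells without ATP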
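Material: parental CHO cells / Compound: single nominal dose of 5.6 µM per compound / Signal: Fluo-8 fluorescence / Replicates: singlicate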
OX1R antag-1: OX1R (HCRTR1) antagonists, primary screen, fluorescence, CHO/OX1R cells, Fluo-8 calcium, orexin A; 330,000 compounds, 0.43% hits; Fluo-8 calcium fluorescence; inhibition, % at 5 µM; Orexin/Hypocretin receptor type 1 (Homo sapiens), O43613;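 active = inhibition above its plate's threshold, mean inhibition of all tested compounds on the plate plus 3 SD, cut at about 37% in these data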;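 also: 0% = orexin A challenge wells and 100% = SB-334867-A antagonist wells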
Target sequence (O43613 whole entry, looked up): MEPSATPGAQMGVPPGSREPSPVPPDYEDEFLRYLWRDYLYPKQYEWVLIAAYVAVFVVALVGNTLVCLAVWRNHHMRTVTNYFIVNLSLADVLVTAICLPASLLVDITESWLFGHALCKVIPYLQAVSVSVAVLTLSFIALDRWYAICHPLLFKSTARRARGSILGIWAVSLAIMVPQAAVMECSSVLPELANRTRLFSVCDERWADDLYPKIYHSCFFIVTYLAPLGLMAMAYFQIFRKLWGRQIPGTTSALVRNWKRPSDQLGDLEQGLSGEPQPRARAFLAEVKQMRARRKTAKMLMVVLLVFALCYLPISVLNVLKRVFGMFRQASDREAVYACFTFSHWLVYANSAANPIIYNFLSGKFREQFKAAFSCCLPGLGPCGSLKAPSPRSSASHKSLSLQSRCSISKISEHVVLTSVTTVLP
GalR3 antagonist: GalR3 antagonists in HEK293 cells, primary screen, cell-based, fluorescence readout | Galanin receptor type 3 (Homo sapiens), O60755 | HEK293 GalR3-CNG cAMP membrane potential fluorescence; galR3 body fused to GalR1 C-terminus | inhibition, % at 3 µM | 360,000 compounds, 0.44% hits | AID 651719, 2012;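 active = inhibition above the screen-wide average plus 3 SD, cut at about 13% in these data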;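 also: forskolin and galanin both at EC90 stimulate the cells; cAMP rise reported by CNG channel membrane potential dye signal; 0% = forskolin plus galanin with DMSO and 100% = forskolin alone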
OX1R antag-2: antagonists of human orexin 1 receptor (OX1R) | 330,000 compounds, 1.8% hits | OX1R-expressing cells, FRET antagonist read-out | Orexin/Hypocretin receptor type 1 (Homo sapiens), O43613 | inhibition, % at 6.6 µM | AID 485270, 2010; in the data active = inhibition mostly above about 38%, no sharp cut-off; inactive = mostly below about 40%;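 also: 0% = agonist challenge alone and 100% = reference antagonist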
GalR3 antag conf: GalR3 antagonist hit confirmation, cell-based, fluorescence, triplicate | inhibition, % at 3 µM | HEK293 GalR3 CNG cAMP biosensor, membrane potential fluorescence; galR3 fused to GalR1 carboxy tail; challenged with forskolin and galanin at EC90 | AID 652245, 2013 | shares compounds with GalR3 antagonist | 1,600 compounds, 59% hits;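 active = inhibition above the primary screen's cutoff, the mean inhibition of all screened compounds plus 3 SD, cut at about 13% in these data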;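 also: 0% = forskolin plus galanin and 100% = forskolin alone with DMSO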
CNG parental: nonspecific cAMP agonists in parental HEK-CNG cells, counter-screen for GalR3 antagonist project, cell-based, fluorescence, high throughput; shares compounds with GalR3 antagonist; HEK293-CNG parental cells, cAMP membrane potential fluorescence; normalised: DMSO wells 0%, forskolin wells 100%; activation, % at 3 µM; 1,600 compounds, 10% hits; in the data active = activation above about 1.3%
Starred values were filed as active, the others as inactive; · = no result given; ! = a repeat was not active.

SMILES | GPR7 antagonist | CHO parental Ca | OX1R antag-1 | GalR3 antagonist | OX1R antag-2 | GalR3 antag conf | CNG parental
COc1ccc(OC)c2[nH]c(=O)c(CCNC(=O)COc3ccccc3)cc12 | -21 | -9 | -29 | 22* | 31 | 20* | 0
O=C(COc1ccc2ccccc2c1)Nc1ccncc1 | 17 | 67* | 53* | 66* | 62 | 73* | 0
Cn1cc(CNCc2ccc(OC(F)(F)F)cc2)c(-c2ccc3c(c2)OCCO3)n1 | 8 | 40* | 16 | 35* | 33 | 92* | 1.7*
COC(=O)c1cc2c(c3c4cc(OC)ccc4n(S(=O)(=O)c4ccc(F)cc4)c13)C(=O)N(C)C2 | · | · | · | -7 | · | · | ·
CCCCNC(=O)C(NC(=O)c1cccnc1OC)C(=O)c1ccccc1 (stereo not drawn) | · | · | · | -4 | · | · | ·
CC1(C(=O)NS(=O)(=O)C2CC2)CCCN(C(=O)c2ccc3ccccc3c2)C1 (stereo not drawn) | · | · | · | -7 | · | · | ·
CCc1c(C(=O)Nc2ccc(OC)c(Cl)c2)[nH]c(C)c1C(C)=O | -7 | 32* | 50* | 28* | 89* | 13* | 0
Cn1c(CNc2nc3ccccc3n2C)nc2ccccc21 | 2 | -26 | -26 | 15* | 15 | 0 | 0
COc1ccc(-c2cn(-c3ccccc3)c3[n+]2CCS3)cc1 | 4 | -9 | -18 | 16*! | 26 | 0 | 0
CNS(=O)(=O)c1ccc(OC)c(-c2nnc3c4ccccc4c(C)nn23)c1 | -21 | -6 | -35 | 5 | 25 | · | ·
COC(=O)c1cc2c(c3c4ccccc4n(S(=O)(=O)c4ccc(OC)cc4)c13)C(=O)N(Cc1ccco1)C2 | · | · | · | -5 | · | · | ·
S=C(NCCc1ccccc1)Nc1cccc2cnccc12 | 7 | 52* | 26 | 33* | 44 | 103* | 0
CCc1c(-c2ccccc2Br)ncn1CCc1ccccc1OC | · | · | · | -4 | · | · | ·
CCN=C1S/C(=C\c2cc(OCC)c(O)cc2Br)C(=O)N1CC | -14 | -21 | -15 | 16* | 6 | 21* | 0
CC(C)(C)c1ccc(NC(=O)c2cc(C3CCCN(C(=O)CCc4ccccc4)C3)on2)cc1 (stereo not drawn) | · | · | · | 1 | · | · | ·
CC(C)C(=O)NC(c1cccc([N+](=O)[O-])c1)c1c(O)ccc2ccccc12 (stereo not drawn) | -13 | -17 | -11 | 16* | 27 | -5 | 1
Cc1ccc(/C=N\NC(=O)COc2ccc(C)cc2[N+](=O)[O-])cc1 | -6 | -13 | 0 | 13* | 15 | 1 | 0
Cc1ccc(S(C)(=O)=NC(=O)NC(=O)c2c(F)cccc2Cl)cc1 (stereo not drawn) | 5 | 0 | 3 | 14* | 11 | 4 | 1
CNC(=O)C1CCCN1S(=O)(=O)c1ccc(OC)cc1 (stereo not drawn) | -8 | 0 | -12 | -1 | 8 | · | ·
CN(C)CCCNS(=O)(=O)c1ccc(N2CCN(Cc3ccc4c(c3)OCO4)CC2)c([N+](=O)[O-])c1 | 5 | -8 | -9 | 57* | 25 | 95* | 0
